In ChEMBL document CHEMBL1949586, “Conicasterol E, a small heterodimer partner sparing farnesoid X receptor modulator endowed with a pregnane X receptor agonistic activity, from the marine sponge Theonella swinhoei” (J Med Chem, 2012):
Active and inactive are the calls of the source. The rule behind the calls is not given here.

Tests used:
Assay type in all cases: functional, cell-based
[1] = molecular target: T1, Bile acid receptor (Homo sapiens) (UniProt Q96RI1); assay: Antagonist activity at FXR expressed in human HepG2 cells assessed as inhibition of 6-ECDCA-mediated transactivation at 10 uM after 48 hrs by luciferase reporter gene assay
T1 sequence (whole entry): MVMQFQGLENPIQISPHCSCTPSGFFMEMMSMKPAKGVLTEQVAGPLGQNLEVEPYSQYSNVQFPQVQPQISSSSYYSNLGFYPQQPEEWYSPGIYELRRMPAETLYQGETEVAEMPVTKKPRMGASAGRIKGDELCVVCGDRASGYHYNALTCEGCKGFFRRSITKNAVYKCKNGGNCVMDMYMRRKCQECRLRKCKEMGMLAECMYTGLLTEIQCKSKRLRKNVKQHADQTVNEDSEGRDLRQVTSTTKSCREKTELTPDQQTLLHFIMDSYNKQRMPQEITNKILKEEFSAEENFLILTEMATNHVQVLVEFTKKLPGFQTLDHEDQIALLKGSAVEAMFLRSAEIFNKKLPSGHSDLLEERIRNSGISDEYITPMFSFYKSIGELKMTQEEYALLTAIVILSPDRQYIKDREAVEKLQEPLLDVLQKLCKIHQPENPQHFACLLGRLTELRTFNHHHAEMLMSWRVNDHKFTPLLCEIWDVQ
In short: (§1)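 The FXR/RXR/hsp27-luciferase HepG2 transfection system was used, with test agent co-administered alongside 6-ECDCA. Stimulation was 18 h, starting 48 h after transfection. Luciferase was normalised to β-galactosidase.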

[2] = molecular target: T1, Bile acid receptor (Homo sapiens); assay: Antagonist activity at FXR expressed in human HepG2 cells assessed as inhibition of 6-ECDCA-mediated transactivation at 50 uM after 48 hrs by luciferase reporter gene assay; in short: as §1
[3] = molecular target: T1, Bile acid receptor (Homo sapiens); assay: Antagonist activity at FXR expressed in human HepG2 cells assessed as inhibition of CDCA-mediated transactivation at 50 uM after 48 hrs by luciferase reporter gene assay
In short: (§2)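 Antagonism was tested in the FXR transactivation system: HepG2 cells transfected with FXR, RXR, β-gal and the hsp27 IR1-luciferase reporter. Cells were stimulated 48 h after transfection for 18 h with 10 μM CDCA plus test agent. Luciferase was normalised to β-gal. Four experiments were run.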

[4] = molecular target: T1, Bile acid receptor (Homo sapiens); assay: Agonist activity at FXR expressed in human HepG2 cells assessed as increase in OSTalpha mRNA level at 10 uM by RT-PCR analysis
In short: (§3)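 HepG2 cells exposed to 10 μM test agent, alone or with 10 μM CDCA. mRNA was measured by SYBR Green real-time PCR with 50 ng template and 0.2 μM of each primer. Cycling was 95 °C 2 min, then 40 cycles of 95/55/72 °C. Reactions ran in triplicate. CT was normalised to GAPDH, and ΔΔCT was taken against untreated cells. Four experiments were run.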

[5] = molecular target: T2, Nuclear receptor subfamily 1 group I member 2 (Homo sapiens, UniProt O75469); assay: Agonist activity at PXR expressed in human HepG2 cells assessed as transactivation […] by luciferase reporter gene assay
T2 sequence (O75469 whole entry): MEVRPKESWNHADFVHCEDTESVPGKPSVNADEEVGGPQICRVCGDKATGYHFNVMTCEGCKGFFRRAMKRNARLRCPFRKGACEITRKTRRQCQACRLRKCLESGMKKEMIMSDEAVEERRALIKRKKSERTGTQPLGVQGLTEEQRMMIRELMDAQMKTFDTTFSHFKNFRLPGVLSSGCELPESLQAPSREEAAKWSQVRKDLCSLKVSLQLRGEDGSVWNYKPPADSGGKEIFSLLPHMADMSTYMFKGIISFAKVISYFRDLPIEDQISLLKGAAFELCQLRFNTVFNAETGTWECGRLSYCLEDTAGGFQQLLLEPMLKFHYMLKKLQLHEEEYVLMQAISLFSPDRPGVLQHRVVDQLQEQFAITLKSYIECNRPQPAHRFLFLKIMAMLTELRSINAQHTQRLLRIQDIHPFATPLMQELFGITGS

[6] = molecular target: T1, Bile acid receptor (Homo sapiens); assay: Agonist activity at FXR expressed in human HepG2 cells at 50 uM after 48 hrs by luciferase reporter gene based transactivation assay
In short: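 HepG2 cells (5 × 10⁵/well) were transfected using Fugene HD with pSG5-FXR, pSG5-RXR, pCMV-β-gal and the p(hsp27)-TK-LUC reporter (IR1 element). Cells were stimulated 48 h post-transfection for 18 h. Luciferase from lysates was normalised to β-galactosidase activity. Four experiments were run.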

[7] = molecular target: T2, Nuclear receptor subfamily 1 group I member 2; assay: Antagonist activity at PXR expressed in human HepG2 cells assessed as inhibition of rifaximin-induced CYP3A4 mRNA expression at 50 uM by RT-PCR analysis; conditions: hepg2, 50 µM
[8] = molecular target: T1, Bile acid receptor (Homo sapiens); assay: Agonist activity at FXR expressed in human HepG2 cells assessed as effect on SHP mRNA level at 10 uM by RT-PCR analysis; in short: as §3
[9] = molecular target: T1, Bile acid receptor (Homo sapiens); assay: Agonist activity at FXR expressed in human HepG2 cells assessed as increase in BSEP mRNA level at 10 uM by RT-PCR analysis; in short: as §3
[10] = molecular target: T1, Bile acid receptor (Homo sapiens); assay: Antagonist activity at FXR expressed in human HepG2 cells assessed as inhibition of CDCA-mediated transactivation at 10 uM after 48 hrs by luciferase reporter gene assay; in short: as §2
[11] = molecular target: T1, Bile acid receptor (Homo sapiens); assay: Agonist activity at FXR expressed in human HepG2 cells assessed as increase in CYP7A1 mRNA level at 10 uM by RT-PCR analysis relative to control; in short: as §3

inhibition [1] | inhibition [2] | inhibition [3] | Activity [4] | Activity [5] | Activity [6] | inhibition (INH) [7] | Activity [8] | inhibition [10] | fold change (FC) [11] | SMILES | Activity [9]
inactive | inactive | inactive | Active | Active | Active | Not Active | inactive | inactive | 2 | C=C1[C@@H](O)CC[C@@]2(C)[C@H]1C[C@@H](O)C1=C3[C@H](O)C[C@H]([C@H](C)CC[C@@H](C)C(C)C)[C@@]3(C)CC[C@@H]12 [CONICASTEROL E] | Active
 |  |  |  | Active |  |  |  |  |  | CO[C@H]1/C=C/O[C@@]2(C)Oc3c(C)c(O)c4c(O)c(c5c(nc6cc(C)ccn65)c4c3C2=O)NC(=O)/C(C)=C\C=C\[C@H](C)[C@H](O)[C@@H](C)[C@@H](O)[C@@H](C)[C@H](OC(C)=O)[C@@H]1C [RIFAXIMIN] | 
